From ChEMBL document CHEMBL5033990, “Novel Aryl-Substituted Pyrimidones as Inhibitors of 3-Mercaptopyruvate Sulfurtransferase with Antiproliferative Efficacy in Colon Cancer” (J Med Chem, 2021) come the findings set out here.

Experiment [1] can be described thus: Inhibition of recombinant human 3-MST expressed in Escherichia coli assessed as inhibition of H2S generation using 3-MP as substrate preincubated with enzyme for 1 hr followed by incubation with substrate for 1 hr by AzMC probe based fluorescence analysis. Summed up: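 Same 3-MST/3-MP/AzMC assay, 1 h preincubation then 1 h kinetic read, at 3, 10, 30, 100 and 300 μM (final DMSO 0.3%). Run for compounds inhibiting at least 60% at 100 μM. Three experiments in triplicate. IC50 from nonlinear fit of data taken between min 20 and 40 of the 60 min read.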

Experiment [2] in a line: Inhibition of GYY4137-induced H2S release assessed as H2S-induced fluorescence signal at 300 uM measured after 2 hrs by AzMC probe based fluorescence analysis. More on the design: scale not given: the % may be the effect or the level left. The format is functional. Summed up:
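H2S scavenging/interference check in 50 mM Tris-HCl pH 8: compound at 300 μM with 100 μM AzMC and 5 mM GYY4137 as nonenzymatic H2S donor. Fluorescence read kinetically for 2 h at 37 °C (ex 365/em 450 nm). Signal loss above 20% flagged as potential scavenger/interferer.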

The target in experiment [3] is T1, Cystathionine beta-synthase (Homo sapiens) (UniProt P35520).
T1 sequence (whole entry): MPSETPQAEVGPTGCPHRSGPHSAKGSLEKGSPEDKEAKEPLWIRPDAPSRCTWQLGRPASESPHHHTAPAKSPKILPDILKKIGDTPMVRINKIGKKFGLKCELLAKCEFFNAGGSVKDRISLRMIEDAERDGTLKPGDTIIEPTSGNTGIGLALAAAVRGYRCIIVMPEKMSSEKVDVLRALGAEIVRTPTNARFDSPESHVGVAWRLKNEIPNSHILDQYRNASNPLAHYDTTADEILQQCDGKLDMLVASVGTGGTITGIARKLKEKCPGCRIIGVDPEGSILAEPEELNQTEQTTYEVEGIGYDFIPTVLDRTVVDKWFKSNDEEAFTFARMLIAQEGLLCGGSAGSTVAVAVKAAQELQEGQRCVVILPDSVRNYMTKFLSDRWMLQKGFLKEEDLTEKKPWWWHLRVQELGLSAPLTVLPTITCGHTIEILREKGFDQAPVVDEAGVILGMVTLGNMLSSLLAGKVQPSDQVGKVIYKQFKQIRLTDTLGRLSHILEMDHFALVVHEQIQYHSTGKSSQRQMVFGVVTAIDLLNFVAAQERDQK
The experiment can be described thus: Inhibition of human full length CBS using L-cysteine and L-homocysteine as substrate at 30 to 300 uM preincubated with enzyme for 1 hr followed by substrate, PLP and SAM addition for 2 hrs by AzMC probe based fluorescence analysis. The note with it: dose 30-300 µM, time 3.0 hrs. Summed up: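 Human full-length CBS, 0.5 μg/well, preincubated 1 h with compound at 30 or 300 μM. Then added 5 μM PLP, 2 mM L-cysteine, 2 mM L-homocysteine and 500 μM SAM. AzMC fluorescence read kinetically for 2 h at 37 °C. Substrate background subtracted; percent of control, at least three replicates.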

For experiment [4], the target named is Cystathionine gamma-lyase (Homo sapiens) (UniProt P32929). Kind of experiment: Inhibition of human full length CSE using L-cysteine as substrate at 30 to 300 uM preincubated with enzyme for 1 hr followed by substrate and PLP addition for 2 hrs by AzMC probe based fluorescence analysis. The note with it: dose 30-300 µM, time 3.0 hrs. Summed up:
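Human full-length CSE, 2 μg/well, preincubated 1 h with compound at 30 or 300 μM. Then added 5 μM PLP and 2 mM L-cysteine. AzMC fluorescence read kinetically for 2 h at 37 °C. Substrate background subtracted; percent of control, at least three replicates.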

Experiment [5] relates to MC-38. The experiment can be described thus: Antiproliferative activity against mouse MC38 cells assessed as inhibition of cell proliferation measured after 24 hrs by MTT assay. The format is functional, cell-based. Particulars: MC-38, 24 h. A general note: Tetrazolium dyes change colour on reduction, which living cells bring about.
The subject of experiment [6] is CT26. The experiment can be described thus: Inhibition of 3-MST in mouse CT26 cells assessed as inhibition of H2S generation at 300 uM incubated for 4 hrs by AzMC probe based fluorescence analysis. Type of experiment: cell-based. A digest of the protocol: (§1)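 Cells seeded at 60,000/well in 8-well chambers and allowed to adhere overnight. Exposed to 300 μM compound for 4 h, then supernatant replaced with 1 mM AzMC in HBSS plus glucose for 1 h. Fluorescence imaged by microscopy; mean pixel intensity expressed as percent of control.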

Experiment [7] has as its system MC-38. The experiment can be described thus: Antiproliferative activity against mouse MC38 cells assessed as inhibition of cell proliferation measured after 48 hrs by IncuCyte live-cell imaging assay. Type of experiment: functional, cell-based. The note with it: MC-38, 48 h.
For experiment [8], the system named is MC-38. Kind of experiment: Antiproliferative activity against mouse MC38 cells assessed as inhibition of cell proliferation upto 300 uM measured after 24 hrs by MTT assay. The format is functional, cell-based. Particulars: dose microM <=300, time 24.0 hrs. Summed up: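 CT26 or MC38 cells in high-glucose DMEM with 10% FBS and penicillin/streptomycin, 37 °C, 5% CO2. Seeded at 10,000 cells/well and treated after 1 h adherence at 3, 10, 30, 100 and 300 μM (final DMSO 0.5%). After 24 h, medium replaced by 2 mg/mL MTT in PBS for 3 h. Formazan dissolved in DMSO, absorbance read at 590 nm minus 690 nm. Expressed as percent of control; three experiments in triplicate.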

Another experiment has as its system MC38. The experiment can be described thus: Inhibition of 3-MST in mouse MC38 cells assessed as inhibition of H2S generation at 300 uM incubated for 4 hrs by AzMC probe based fluorescence analysis. Type of experiment: cell-based. Summed up: as §1
Experiment [9] concerns CT26. Kind of experiment: Antiproliferative activity against mouse CT26 cells assessed as inhibition of cell proliferation measured after 24 hrs by MTT assay. The format is functional, cell-based. The note with it: CT26, 24 h.
In experiment [10] the test system is CT26. Kind of experiment: Antiproliferative activity against mouse CT26 cells assessed as inhibition of cell proliferation measured after 48 hrs by IncuCyte live-cell imaging assay. The format is functional, cell-based. The note with it: CT26, 48 h.
The test system of another experiment is Mus musculus. Kind of experiment: Antitumor activity against mouse MC38 cells xenografed in C57BL/6 mouse assessed as euthanasia rate at 20 mg/kg, ip administered daily for 2 weeks and measured on day 32 (reference value: 75%). The format is functional, MC-38. The note with it: time 32 day.
The test system of experiment [11] is MC-38. Kind of experiment: Antitumor activity against mouse MC38 cells xenografed in C57BL/6 mouse assessed as reduction in tumor growth at 20 mg/kg, ip administered daily for 2 weeks by caliper analysis. Type of experiment: functional, organism-based.

The source made the active and inactive calls. The calls are words filed in the database; no cut-off is given here.

Cystathionine gamma-lyase (Homo sapiens), sequence (P32929 whole entry): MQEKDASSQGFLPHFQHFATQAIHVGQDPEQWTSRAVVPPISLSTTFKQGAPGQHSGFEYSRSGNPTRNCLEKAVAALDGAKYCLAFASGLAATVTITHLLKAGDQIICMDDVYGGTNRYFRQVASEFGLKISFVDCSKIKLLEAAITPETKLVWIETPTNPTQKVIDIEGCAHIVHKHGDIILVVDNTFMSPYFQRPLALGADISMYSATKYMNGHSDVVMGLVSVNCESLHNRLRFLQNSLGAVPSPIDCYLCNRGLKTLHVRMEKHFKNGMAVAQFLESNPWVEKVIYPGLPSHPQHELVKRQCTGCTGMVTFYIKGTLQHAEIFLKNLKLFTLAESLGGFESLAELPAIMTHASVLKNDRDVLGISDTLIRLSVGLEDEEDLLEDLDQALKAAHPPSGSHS

In the case of `NC(=O)c1cc(C(=O)CSc2nccc(=O)[nH]2)ccc1O`, in experiment [1], the IC50 – broadly, the concentration at which inhibition is half-maximal – was 20.2 µM. Moreover, in experiment [2], the Activity is below 80%.
In the case of `Cc1cc(=O)[nH]c(SCC(=O)c2ccc(F)c3ccccc23)n1`, the IC50 in experiment [1] was determined as 35.9 µM.
As to `Cc1cc(=O)[nH]c(SCC(=O)c2ccc(O)c(I)c2)n1`, the IC50 in [1] came out at 16.9 µM. Also, the Activity in experiment [2] was below 80%.
Taken in the same sequence, the figures for `Cc1cc(O)nc(SCC(=O)c2ccc(O)c(O)c2)n1` were 15.6 µM and below 80%.
For the compound `Nc1c(Cl)cc(C(=O)CSc2nccc(=O)[nH]2)cc1Cl`, the IC50 in [1] was determined as 6.6 µM. For the same compound, the Activity in experiment [2] was below 80%.
The like results for `O=C(CSc1nccc(=O)[nH]1)c1cc(O)cc(O)c1` were, in that order, 34.1 µM and below 80%.
Turning to `O=C(CSc1nccc(=O)[nH]1)c1ccc(O)c(Cl)c1`, in experiment [1], the IC50 turned out to be 18.8 µM. Moreover, the Activity in experiment [2] was below 80%.
Turning to `Cc1cc(=O)[nH]c(SCC(=O)c2ccc3c(c2)OCO3)n1`, the inhibition result in experiment [3] and in experiment [4] was “inactive” each time. Besides, the IC50 in the experiment on MC-38 [5] came to 367 µM; in the experiment on MC-38 [7], 777 µM; in experiment [1] it was 19.5 µM; in the experiment on CT26 [9] it was 502 µM; in the experiment on CT26 [10] it was 520 µM. Besides, the inhibition result with CT26 [6] and with MC38 was “Active” in each case. The outcome in the experiment with MC-38 [8] was inactive.
Take `O=C(CSc1nccc(=O)[nH]1)c1ccc2ncccc2c1`: in [1], the IC50 is 15.5 µM. The Activity in experiment [2] is below 80%.
The like results for `O=C(CSc1nccc(=O)[nH]1)c1ccc(O)c(F)c1` were, in that order, 21.6 µM and below 80%.
The like results for `Cc1cc(=O)[nH]c(SCC(=O)c2ccc(O)c(C(N)=O)c2)n1` were, in that order, 21.3 µM and below 80%.
Regarding `O=C(CSc1nccc(=O)[nH]1)c1cc(Cl)c(O)c(Cl)c1`, in experiment [1], the IC50 worked out at 12.1 µM. Further, the Activity in experiment [2] was below 80%.
Taken in the same sequence, the figures for `Cc1cc(=O)[nH]c(SCC(=O)c2ccc(O)c(F)c2)n1` were 28 µM and below 80%.
`Cc1cc(=O)[nH]c(SCC(=O)c2ccc(O)c3ccccc23)n1`: in experiment [1], the IC50 worked out at 3.3 µM. Further, the Activity in experiment [2] is below 80%.
Regarding `O=C(CSc1nccc(=O)[nH]1)c1cccc2ccccc12`, the inhibition result in [3] and in experiment [4] was “inactive” each time. Besides, the IC50 with MC-38 [5] was 366 µM; with MC-38 [7], 191 µM; in [1], 7.3 µM; with CT26 [9] it was 356 µM; in the experiment on CT26 [10], 352 µM. For the same compound, the inhibition entry in the experiment with CT26 [6] and in the experiment with MC38 was “Active” in each case. In the experiment with Mus musculus, the Activity worked out at 33%. In the experiment on MC-38 [11], the outcome was Active.
`Cc1cc(O)nc(SCC(=O)c2ccc(O)cc2)n1`: the IC50 in experiment [1] is 10.8 µM. Further, the Activity in experiment [2] was below 80%.
Taken in the same sequence, the figures for `O=C(CSc1nccc(=O)[nH]1)c1ccc(O)c(I)c1` were 14.2 µM and below 80%.
Taken in the same sequence, the figures for `Cc1cc(=O)[nH]c(SCC(=O)c2cc(Cl)c(O)c(Cl)c2)n1` were 13.4 µM and below 80%.
The like results for `Cc1cc(=O)[nH]c(SCC(=O)c2ccc(O)c(Cl)c2)n1` were, in that order, 25.3 µM and below 80%.
Take `O=C(CSc1nccc(=O)[nH]1)c1ccc(F)c2ccccc12`: the IC50 in [1] was found to be 31.8 µM.
Consider `CC(=O)Nc1ccc(C(=O)CSc2nccc(O)n2)cc1`, for which the inhibition entry in experiment [3] and in [4] was “inactive” throughout. For the same compound, the IC50 in the experiment on MC-38 [5] was above 1000 µM; with MC-38 [7], above 1000 µM; in experiment [1] it was 14.4 µM; in the experiment on CT26 [9] it was 475 µM; in the experiment on CT26 [10] it was above 1000 µM. For the same compound, the inhibition result in the experiment on CT26 [6] and in the experiment with MC38 was “Active” throughout. Besides, the result with MC-38 [8] was inactive.
`O=C(CSc1nccc(=O)[nH]1)c1ccc2ccccc2c1`: the inhibition entry in experiment [3] and in experiment [4] was “inactive” each time. The IC50 was determined as 340 µM in the experiment with MC-38 [5]; 152 µM in the experiment with MC-38 [7]; 28.2 µM in experiment [1]; 200 µM with CT26 [9]; 150 µM in the experiment on CT26 [10]. Besides, the inhibition result in the experiment on CT26 [6] and with MC38 was “Active” in each case.
As for `Cc1cc(=O)[nH]c(SCC(=O)c2ccc3ncccc3c2)n1`, the inhibition result in experiment [4] was “Active”. Further, the IC50 in experiment [1] amounted to 16.1 µM.
For `O=C(CSc1nccc(=O)[nH]1)c1ccc(O)cc1`, the inhibition entry in experiment [4] was “Active”. The IC50 in experiment [1] was 12.9 µM.
As to `Cc1cc(=O)[nH]c(SCC(=O)c2ccc3ccccc3c2)n1`, the IC50 in experiment [1] is 22.6 µM.
On to `CC(=O)Nc1ccc(C(=O)CSc2nc(C)cc(O)n2)cc1`, for which the inhibition result in [3] and in experiment [4] was “inactive” throughout. For the same compound, the IC50 in the experiment on MC-38 [5] was above 1000 µM; with MC-38 [7], above 1000 µM; in experiment [1], 9.9 µM; in the experiment with CT26 [9], above 1000 µM; in the experiment on CT26 [10] it was above 1000 µM. Besides, the inhibition entry in the experiment on CT26 [6] and in the experiment on MC38 was “Active” throughout. Also, in the experiment with MC-38 [8], the result was inactive.
With `Cc1cc(=O)[nH]c(SCC(=O)c2cc(O)cc(O)c2)n1`, the inhibition entry in experiment [3] and in [4] was “inactive” throughout. Besides, the IC50 is above 1000 µM with MC-38 [5]; above 1000 µM in the experiment with MC-38 [7]; 23.6 µM in [1]; above 1000 µM in the experiment with CT26 [9]; above 1000 µM with CT26 [10]. The inhibition entry in the experiment with CT26 [6] and in the experiment with MC38 was “Active” throughout. Moreover, the result in the experiment with MC-38 [8] was inactive.
For the compound `O=C(CSc1nccc(=O)[nH]1)c1ccc(O)c(O)c1`, the IC50 in experiment [1] amounted to 18.9 µM. Also, the Activity in [2] was below 80%.
